# According to ChEMBL document CHEMBL1127564, “Studies on neurokinin antagonists. 4. Synthesis and structure-activity relationships of novel dipeptide substance P antagonists: N2-[(4R)-4-hydroxy-1-[(1-methyl-1H-indol-3-yl)carbonyl]-L-prolyl]-N- methyl-N-(phenylmethyl)-3-(2-naphthyl)-L-alaninamide and its related compounds” (J Med Chem, 1994):
# What was measured:
# [1] = biological target: Substance-P receptor (Cavia porcellus, UniProt P30547); assay: In vitro binding affinity against substance P receptor using [3H]SP as radioligand in guinea pig lung membrane; assay type: cell membranes
# Sequence of Substance-P receptor (P30547 whole entry): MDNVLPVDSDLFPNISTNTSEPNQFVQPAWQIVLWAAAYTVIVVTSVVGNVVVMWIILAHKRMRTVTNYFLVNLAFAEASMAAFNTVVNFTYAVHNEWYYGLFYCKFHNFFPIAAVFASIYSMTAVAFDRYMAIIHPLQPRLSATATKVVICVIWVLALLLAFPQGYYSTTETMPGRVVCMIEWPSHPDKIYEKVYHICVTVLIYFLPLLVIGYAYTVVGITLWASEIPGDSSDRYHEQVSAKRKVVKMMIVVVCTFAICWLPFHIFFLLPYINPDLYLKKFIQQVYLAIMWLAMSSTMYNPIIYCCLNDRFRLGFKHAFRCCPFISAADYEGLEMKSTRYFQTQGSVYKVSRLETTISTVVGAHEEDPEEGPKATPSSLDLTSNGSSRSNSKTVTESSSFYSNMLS
# Summary of the method: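 Guinea pig lung membranes incubated with 1 nM [3H]SP, with or without test compound, 0.5 h at 4 °C in 50 mM Tris-HCl pH 7.5, 5 mM MnCl2, 0.02% BSA, chymostatin, leupeptin, bacitracin. Filtered on glass-fibre filters, radioactivity counted by scintillation. Specific binding defined as that displaced by 5 μM unlabeled SP. IC50 estimated from the displacement curve. Duplicate assays, usually a single experiment.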
# [2] = system: Cavia porcellus; assay: In vivo inhibitory activity against airway edema induced by Substance P at a dose 10 mg/kg administered orally; assay type: functional; settings: route oral
# Summary of the method: (§1)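 Male Hartley guinea pigs dosed orally with drug in DMSO solution, or with vehicle, 30 min before intravenous SP (1.3 μg/kg) given with Evans Blue (20 mg/kg) and heparin (200 IU/kg). Trachea and main bronchi removed 10 min after challenge; dye extracted and read at 620 nm. Percent inhibition of edema reported, two animals per experiment.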
# [3] = system: Cavia porcellus; assay: In vivo inhibitory activity against airway edema induced by Substance P at a dose 100 mg/kg administered orally; assay type: functional; settings: route oral; summary of the method: as §1
IC50 ([1]; read-out: IC50) [nM],IC50 [1],SMILES,inhibition in vivo at 10 mg/kg [2] [%],inhibition in vivo at 100 mg/kg [3] [%]
15.9,–,CC(C)n1cc(C(=O)N2C[C@H](O)CC2C(=O)N[C@H](Cc2ccccc2)C(=O)N(C)Cc2ccccc2)c2ccccc21 (stereo not given in full),48,–
19.9,–,CN(Cc1ccccc1)C(=O)[C@@H](Cc1ccccc1)NC(=O)C1C[C@@H](O)CN1C(=O)c1cc2ccccc2s1 (stereo not given in full),37,–
7,–,CN(Cc1ccccc1)C(=O)[C@@H](Cc1ccc([N+](=O)[O-])cc1)NC(=O)C1C[C@@H](O)CN1C(=O)c1cn(C)c2ccccc12 (stereo not given in full),19,39
49.7,–,CN(Cc1ccccc1)C(=O)[C@@H](Cc1ccccc1)NC(=O)C1C[C@@H](O)CN1C(=O)c1cn(CC(=O)O)c2ccccc12 (stereo not given in full),–,–
3.5,–,CN(Cc1ccccc1)C(=O)[C@@H](Cc1cn(C=O)c2ccccc12)NC(=O)C1C[C@@H](O)CN1C(=O)c1cn(C)c2ccccc12 (stereo not given in full),–,21
10.3,–,CN(Cc1ccccc1)C(=O)[C@@H](Cc1csc2ccccc12)NC(=O)C1C[C@@H](O)CN1C(=O)c1cn(C)c2ccccc12 (stereo not given in full),34,99
14,–,CN(Cc1ccccc1)C(=O)[C@@H](Cc1ccccc1F)NC(=O)C1C[C@@H](O)CN1C(=O)c1cn(C)c2ccccc12 (stereo not given in full),–,35
8,–,CN(Cc1ccccc1)C(=O)[C@@H](Cc1ccccc1)NC(=O)C1CCN1C(=O)c1c[nH]c2ccccc12 (stereo not given in full),–,–
9,–,CN(Cc1ccccc1)C(=O)[C@@H](Cc1ccccc1)NC(=O)C1C[C@@H](O)CN1C(=O)/C=C/c1ccccc1 (stereo not given in full),47,–
27.3,–,CN(Cc1ccccc1)C(=O)[C@@H](Cc1ccc2cc(Cl)ccc2c1)NC(=O)C1C[C@@H](O)CN1C(=O)c1cn(C)c2ccccc12 (stereo not given in full),–,–
–,–,CN(Cc1ccccc1)C(=O)[C@@H](Cc1ccccc1)NC(=O)C1C[C@@H](O)CN1C(=O)c1cn(C)c2ccccc12 (stereo not given in full),51,75
–,Not Active,CN(Cc1ccccc1)C(=O)[C@@H](Cc1ccccc1)NC(=O)[C@H]1CCCN1C(=O)c1c[nH]c2ccccc12,–,–
–,23 nM,Cc1ccc2cc(C[C@@H](NC(=O)C3C[C@@H](O)CN3C(=O)c3cn(C)c4ccccc34)C(=O)N(C)Cc3ccccc3)ccc2c1 (stereo not given in full),–,28
1.7,–,CN(Cc1ccccc1)C(=O)[C@@H](Cc1ccc2ccccc2c1)NC(=O)C1C[C@@H](O)CN1C(=O)c1cn(C)c2ccccc12 (stereo not given in full),86,94
11.6,–,CN(Cc1ccccc1)C(=O)[C@@H](Cc1ccc2c(c1)CCCC2)NC(=O)C1C[C@@H](O)CN1C(=O)c1cn(C)c2ccccc12 (stereo not given in full),69,87
7.6,–,COc1ccc(C[C@@H](NC(=O)C2C[C@@H](O)CN2C(=O)c2cn(C)c3ccccc23)C(=O)N(C)Cc2ccccc2)cc1 (stereo not given in full),29,91
1.7,–,CN(Cc1ccccc1)C(=O)[C@@H](Cc1c[nH]c2ccccc12)NC(=O)C1C[C@@H](O)CN1C(=O)c1cn(C)c2ccccc12 (stereo not given in full),–,7
1.1,–,CN(Cc1ccccc1)C(=O)[C@@H](Cc1ccc2c(c1)OCCO2)NC(=O)C1C[C@@H](O)CN1C(=O)c1cn(C)c2ccccc12 (stereo not given in full),–,1
25.3,–,CN(Cc1ccccc1)C(=O)[C@@H](Cc1ccc(NS(C)(=O)=O)cc1)NC(=O)C1C[C@@H](O)CN1C(=O)c1cn(C)c2ccccc12 (stereo not given in full),–,0

IC50 ([1]; read-out: IC50) [nM],IC50 [1],SMILES,inhibition in vivo at 10 mg/kg [2] [%],inhibition in vivo at 100 mg/kg [3] [%]
–,4.3 nM,CN(Cc1ccccc1)C(=O)[C@@H](Cc1ccc(F)cc1)NC(=O)C1C[C@@H](O)CN1C(=O)c1cn(C)c2ccccc12 (stereo not given in full),30,96
–,9.2 nM,CN(Cc1ccccc1)C(=O)[C@@H](Cc1cccc(F)c1)NC(=O)C1C[C@@H](O)CN1C(=O)c1cn(C)c2ccccc12 (stereo not given in full),–,85
–,3.5 nM,CN(Cc1ccccc1)C(=O)[C@@H](Cc1cccc(C(F)(F)F)c1)NC(=O)C1C[C@@H](O)CN1C(=O)c1cn(C)c2ccccc12 (stereo not given in full),–,66
–,4.9 nM,CN(Cc1ccccc1)C(=O)[C@@H](Cc1ccc(C(F)(F)F)cc1)NC(=O)C1C[C@@H](O)CN1C(=O)c1cn(C)c2ccccc12 (stereo not given in full),83,94
–,1.8 nM,CN(Cc1ccccc1)C(=O)[C@@H](Cc1ccc(O)cc1)NC(=O)C1C[C@@H](O)CN1C(=O)c1cn(C)c2ccccc12 (stereo not given in full),–,11
3.5,–,CN(C)CCn1cc(C(=O)N2C[C@H](O)CC2C(=O)N[C@H](Cc2ccccc2)C(=O)N(C)Cc2ccccc2)c2ccccc21 (stereo not given in full),2,–
14,–,CN(Cc1ccccc1)C(=O)[C@@H](Cc1ccccc1)NC(=O)C(CCCCN)NC(=O)c1c[nH]c2ccccc12 (stereo not given in full),–,–
5.4,–,CN(Cc1ccccc1)C(=O)[C@@H](Cc1ccc(N)cc1)NC(=O)C1C[C@@H](O)CN1C(=O)c1cn(C)c2ccccc12 (stereo not given in full),–,0
14,–,CN(Cc1ccccc1)C(=O)[C@@H](Cc1ccccc1)NC(=O)C1C[C@@H](O)CN1C(=O)CCc1ccccc1 (stereo not given in full),4,–
289,–,CN(Cc1ccccc1)C(=O)[C@@H](Cc1ccccc1)NC(=O)C1CCC(O)CN1C(=O)c1c[nH]c2ccccc12 (stereo not given in full),–,–
–,Not Active,CN(Cc1ccccc1)C(=O)[C@@H](Cc1ccccc1)NC(=O)C(CC(=O)O)NC(=O)c1c[nH]c2ccccc12 (stereo not given in full),–,–
9,–,CN(Cc1ccccc1)C(=O)[C@@H](Cc1ccccc1)NC(=O)C(CC(N)=O)NC(=O)c1c[nH]c2ccccc12 (stereo not given in full),–,–
11,–,CN(Cc1ccccc1)C(=O)[C@@H](Cc1ccccc1)NC(=O)C(CO)NC(=O)c1c[nH]c2ccccc12 (stereo not given in full),–,–
5,–,CN(Cc1ccccc1)C(=O)[C@@H](Cc1ccccc1)NC(=O)C1C[C@@H](O)CN1C(=O)c1[nH]nc2ccccc12 (stereo not given in full),0,–
–,32 nM,CN(Cc1ccccc1)C(=O)[C@@H](Cc1ccccc1)NC(=O)C1C[C@@H](O)CN1C(=O)CCCc1ccccc1 (stereo not given in full),–,–
139,–,CN(Cc1ccccc1)C(=O)[C@@H](Cc1ccccc1)NC(=O)C1C[C@@H](O)CN1C(=O)Cc1ccccc1 (stereo not given in full),–,–
5.4,–,CN(Cc1ccccc1)C(=O)[C@@H](Cc1ccccc1)NC(=O)C1CCCN1C(=O)c1c[nH]c2ccccc12 (stereo not given in full),–,–
4.6,–,"CN(Cc1ccccc1)C(=O)C(Cc1ccccc1)NC(=O)C1C[C@H](O)CN1C(=O)c1c[nH]c2ccccc12 (single isomer, unassigned)",–,–
7.4,–,"CN(Cc1ccccc1)C(=O)C(Cc1ccccc1)NC(=O)C1C[C@@H](O)CN1C(=O)c1c[nH]c2ccccc12 (single isomer, unassigned)",–,8
